Experimental findings from ChEMBL document CHEMBL3861974, “Discovery of a Selective Aurora A Kinase Inhibitor by Virtual Screening” (J Med Chem, 2016) are described below.

In experiment [1] the target is T1, Aurora kinase A (Homo sapiens, UniProt O14965).
T1 sequence (O14965 whole entry): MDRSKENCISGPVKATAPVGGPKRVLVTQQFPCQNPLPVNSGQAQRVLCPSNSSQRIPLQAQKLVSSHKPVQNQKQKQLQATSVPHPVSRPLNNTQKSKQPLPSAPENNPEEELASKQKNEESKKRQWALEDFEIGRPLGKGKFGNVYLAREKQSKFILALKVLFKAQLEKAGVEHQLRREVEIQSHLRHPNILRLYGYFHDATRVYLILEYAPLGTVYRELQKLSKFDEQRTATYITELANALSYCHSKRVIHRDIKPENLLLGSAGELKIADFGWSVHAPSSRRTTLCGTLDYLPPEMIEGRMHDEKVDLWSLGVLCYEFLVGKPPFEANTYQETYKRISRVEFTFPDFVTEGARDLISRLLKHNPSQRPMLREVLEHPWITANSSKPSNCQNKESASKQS
As to the kind of experiment: Inhibition of His-tagged human Aurora A kinase ([…] residues) expressed in Escherichia coli BL21 (DE3) Rosetta cells using biotinylated STK2 substrate incubated for 30 mins by HTRF assay. In general terms: In TR-FRET formats the signal depends on donor and acceptor labels being close together.

For experiment [2], the target named is Aurora kinase B/Inner centromere protein (Homo sapiens, UniProt Q96GD4). As to the kind of experiment: Inhibition of Aurora-B/INCENP (unknown origin) using biotinylated STK2 substrate incubated for 30 mins by HTRF assay. Type of experiment: protein-complex assay. In a few lines:
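Biochemical kinase inhibition was read by HTRF with 20 µM ATP. Aurora B was assayed as its complex with the activator INCENP. For Aurora A, IC50 curves were recorded at different TPX2 concentrations.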

A further experiment is filed under the species Homo sapiens. The experiment in a line: Selectivity index, ratio of IC50 for Aurora-B/INCENP (unknown origin) to IC50 for His-tagged human Aurora A kinase ([…] residues) expressed in Escherichia coli BL21 (DE3) Rosetta cells.
For experiment [3], the target named is T2, Aurora kinase B (Homo sapiens, UniProt Q96GD4). As to conditions: HeLa Kyoto, 2.5 uM.
Experiment [4] addresses T2, Aurora kinase B. As to conditions: HeLa Kyoto, 2.5 uM. This is another data set of the same source.
Experiment [5] addresses T1, Aurora kinase A. The experiment in a line: Inhibition of Aurora A kinase autophosphorylation at Thr288 in human HeLa Kyoto cells incubated for 20 hrs. Type of experiment: cell-based.
The subject of another experiment is HeLa Kyoto. The experiment in a line: Increase in mitotic index in human HeLa Kyoto cells incubated for 20 hrs. The format is functional, cell-based. In a few lines: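 HeLa Kyoto cells were incubated overnight with compound, and the fraction of mitotic cells was scored. The experiment was repeated twice; mean ± SD.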

Molecules are shown by their SMILES. Calls of active or inactive are those of the source. The calls are words filed in the database; no cut-off is given here.

As usually defined, the IC50 is the point on the concentration scale where inhibition reaches its midpoint. Higher therefore signals lower potency.

Sequence of Aurora kinase B/Inner centromere protein (Q96GD4 whole entry): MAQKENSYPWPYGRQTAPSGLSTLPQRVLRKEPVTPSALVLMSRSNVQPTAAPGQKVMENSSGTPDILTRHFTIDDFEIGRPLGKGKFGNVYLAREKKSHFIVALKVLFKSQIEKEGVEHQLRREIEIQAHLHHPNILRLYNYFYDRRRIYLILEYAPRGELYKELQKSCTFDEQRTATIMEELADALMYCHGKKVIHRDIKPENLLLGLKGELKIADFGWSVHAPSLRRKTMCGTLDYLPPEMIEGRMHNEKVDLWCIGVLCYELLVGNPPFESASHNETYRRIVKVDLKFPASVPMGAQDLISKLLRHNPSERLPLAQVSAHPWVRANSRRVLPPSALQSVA
Sequence of Aurora kinase B/Inner centromere protein (Q9NQS7 whole entry, further chain): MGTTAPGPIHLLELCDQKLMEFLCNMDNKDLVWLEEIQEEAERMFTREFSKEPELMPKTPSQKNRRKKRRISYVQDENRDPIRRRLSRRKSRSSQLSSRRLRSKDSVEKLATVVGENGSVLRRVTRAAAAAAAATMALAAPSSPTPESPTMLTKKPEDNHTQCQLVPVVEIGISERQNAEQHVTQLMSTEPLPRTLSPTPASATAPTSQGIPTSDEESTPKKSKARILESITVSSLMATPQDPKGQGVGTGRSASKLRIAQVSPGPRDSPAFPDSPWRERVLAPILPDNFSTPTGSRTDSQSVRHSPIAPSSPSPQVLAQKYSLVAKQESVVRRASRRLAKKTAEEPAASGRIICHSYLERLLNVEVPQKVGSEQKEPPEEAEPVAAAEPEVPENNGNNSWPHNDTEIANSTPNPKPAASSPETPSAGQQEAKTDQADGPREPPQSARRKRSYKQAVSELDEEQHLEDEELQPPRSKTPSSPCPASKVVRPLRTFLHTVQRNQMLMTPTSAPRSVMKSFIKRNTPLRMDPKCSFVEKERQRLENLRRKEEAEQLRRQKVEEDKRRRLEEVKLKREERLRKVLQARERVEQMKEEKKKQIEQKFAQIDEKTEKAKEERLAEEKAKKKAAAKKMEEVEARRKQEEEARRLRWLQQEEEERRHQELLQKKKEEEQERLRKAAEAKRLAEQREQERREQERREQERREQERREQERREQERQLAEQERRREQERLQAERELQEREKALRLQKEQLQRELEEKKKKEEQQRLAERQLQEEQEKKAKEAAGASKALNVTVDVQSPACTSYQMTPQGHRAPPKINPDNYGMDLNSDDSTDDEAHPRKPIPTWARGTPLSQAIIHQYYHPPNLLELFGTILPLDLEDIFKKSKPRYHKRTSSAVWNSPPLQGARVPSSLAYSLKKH
T2 sequence (Q96GD4 whole entry): as the sequence (Q96GD4 whole entry) above

Turning to `CCc1ccc(/N=C2\S/C(=C\c3ccnc(Nc4ccc(C(=O)O)cc4)c3)C(=O)N2C)cc1`, the figures for the IC50 (against Aurora kinase A [1]; in experiment [2]) were 6.2 nM and 1540 nM, respectively. Moreover, in the experiment listed under Homo sapiens, the Ratio IC50 was determined as 250.
For `CCc1ccc(/N=C2\S/C(=C\c3ccnc(NC(=O)CCN)c3)C(=O)N2C)cc1`, the results for the IC50 (at Aurora kinase A [1]; in experiment [2]) were 190 nM and 10000 nM, respectively. The Ratio IC50 in the experiment filed under Homo sapiens is 53.
The corresponding values for `CCc1ccc(/N=C2\S/C(=C\c3ccnc(Nc4ccc(-c5nnn[nH]5)cc4)c3)C(=O)N2C)cc1` are 25 nM, 830 nM and 33.
For the compound `CN1C(=O)/C(=C/c2ccncc2)S/C1=N\c1ccc(C(F)(F)F)cc1`, it took 370 nM to reach half-maximal inhibition against Aurora kinase A [1] (IC50).
At Aurora kinase A [1], `O=c1[nH]c2ccc(Cl)cc2n1-c1nc2ccccc2[nH]1` returned an IC50 of 23000 nM.
For the compound `CCc1ccc(/N=C2\S/C(=C\c3ccnc(NC(=O)CCC(=O)O)c3)C(=O)N2C)cc1`, the IC50 came out at 4 nM against Aurora kinase A [1] and 1700 nM in experiment [2]. In the experiment listed under Homo sapiens, the Ratio IC50 is 415.
Compound `CCCc1ccc(/N=C2\S/C(=C\c3ccncc3)C(=O)N2C)cc1` displayed an IC50 at Aurora kinase A [1] of 1900 nM.
The same measure, in the same setting: then `CN1C(=O)/C(=C/c2ccncc2)S/C1=N\c1ccc(C(C)(C)C)cc1`, with 1600 nM; and `CCc1ccc(/N=C2\S/C(=C\c3ccncc3)C(=O)N2C)cc1`, with 390 nM.
At Aurora kinase A [1], `CCc1ccc(/N=C2\S/C(=C\c3ccnc(Nc4ccccn4)c3)C(=O)N2C)cc1` gave an IC50 of 220 nM.
In the case of `O=c1[nH]c2cccc(O)c2n1-c1nc2ccccc2[nH]1`, on Aurora kinase A [1], half-maximal inhibition (IC50) required 15000 nM.
Take `CCc1ccc(/N=C2\S/C(=C\c3ccnc(NC(=O)CC(=O)O)c3)C(=O)N2C)cc1`: the IC50 against Aurora kinase A [1] is 6 nM; in experiment [2], 2700 nM. The Ratio IC50 in the experiment filed under Homo sapiens was 450.
As to `CCc1ccc(/N=C2\S/C(=C\c3ccnc(NC(=O)CCCC(=O)O)c3)C(=O)N2C)cc1`, the IC50 was determined as 6.2 nM against Aurora kinase A [1] and 1400 nM in experiment [2]. The Ratio IC50 in the experiment listed under Homo sapiens turned out to be 230.
Consider `COc1cc2c(Nc3ccc(NC(=O)c4ccccc4)cc3)ncnc2cc1OCCCN1CCOCC1`, for which the inhibition entry on Aurora kinase B [3] and at Aurora kinase B [4] was “Active” each time.
Compound `CC(C)c1ccc(/N=C2\S/C(=C\c3ccncc3)C(=O)N2C)cc1` came in with an IC50 against Aurora kinase A [1] of 780 nM.
`CCc1ccc(/N=C2\SC3(CC3c3ccnc(N)c3)C(=O)N2C)cc1` (racemic) came in with an IC50 on Aurora kinase A [1] of 76000 nM.
In the case of `CCc1ccc(/N=C2\SC(Cc3ccnc(Nc4ccc(C(=O)O)cn4)c3)C(=O)N2C)cc1` (racemic), the IC50 against Aurora kinase A [1] and at Aurora kinase A [5] was 24 nM each time.
With `O=c1[nH]c2c(O)cccc2n1-c1nc2ccccc2[nH]1`, the IC50 against Aurora kinase A [1] is 21000 nM.
On Aurora kinase A [1], `CCCCc1ccc(/N=C2\S/C(=C\c3ccncc3)C(=O)N2C)cc1` came in with an IC50 of 3300 nM.
On Aurora kinase A [1], `Cc1ccc2[nH]c(-n3c(=O)[nH]c4ccccc43)nc2c1` registered an IC50 of 7800 nM.
In the case of `CCc1ccc(/N=C2\S/C(=C\c3ccncc3)C(=O)N2CC2CCCCC2)cc1`, the IC50 on Aurora kinase A [1] was over 200000 nM.
On to `O=c1[nH]c2ccccc2n1-c1nc2cc(Br)ccc2[nH]1`, for which the IC50 against Aurora kinase A [1] stood at 9000 nM.
Regarding `O=c1[nH]c2cc(Cl)ccc2n1-c1nc2ccccc2[nH]1`, the IC50 on Aurora kinase A [1] is over 200000 nM.
Same read-out and setting: then `O=C(O)c1ccc2c(c1)[nH]c(=O)n2-c1nc2ccccc2[nH]1`, with 3500 nM; and `O=C(O)c1ccc2[nH]c(=O)n(-c3nc4ccccc4[nH]3)c2c1`, with 3500 nM.
In the case of `CCc1ccc(/N=C2\S/C(=C\c3ccnc(Nc4ccc(CO)cc4)c3)C(=O)N2C)cc1`, the IC50 against Aurora kinase A [1] came out at 130 nM; in experiment [2], 2600 nM. Further, the Ratio IC50 in the experiment listed under Homo sapiens amounted to 20.
On to `O=c1[nH]c2ccc(O)cc2n1-c1nc2ccccc2[nH]1`, for which it took 12000 nM to reach half-maximal inhibition on Aurora kinase A [1] (IC50).
In the case of `CCc1ccc(/N=C2\S/C(=C\c3ccnc(N)c3)C(=O)N2C)cc1`, the IC50 stood at 190 nM against Aurora kinase A [1] and 23000 nM in experiment [2]. In the experiment listed under Homo sapiens, the Ratio IC50 was 121.
On Aurora kinase A [1], `CN1C(=O)/C(=C/c2ccncc2)S/C1=N\c1ccc(Br)cc1` gave an IC50 of 300 nM.
With `CCc1ccc(/N=C2\S/C(=C\c3ccnc(Nc4ccccc4)c3)C(=O)N2C)cc1`, the IC50 on Aurora kinase A [1] stood at 600 nM.
In the case of `COc1cc(Nc2ncc3c(n2)-c2ccc(Cl)cc2C(c2c(F)cccc2OC)=NC3)ccc1C(=O)O`, the Activity entry in the experiment with HeLa Kyoto was “Dose-dependent effect”.
`CCc1ccc(/N=C2/SC3(CC3c3ccnc(N)c3)C(=O)N2C)cc1` (racemic) showed an IC50 against Aurora kinase A [1] of over 200000 nM.
As for `O=c1[nH]c2ccccc2n1-c1nc2cc(C(F)(F)F)ccc2[nH]1`, at Aurora kinase A [1], the IC50 is over 70000 nM.
With `Cc1ccc(/N=C2\S/C(=C\c3ccncc3)C(=O)N2C)cc1C`, the IC50 at Aurora kinase A [1] amounted to 2000 nM.
As for `CCc1ccc(/N=C2/NC(=O)/C(=C/c3ccncc3)S2)cc1`, the midpoint of inhibition on Aurora kinase A [1], the IC50, lay at 430 nM.
With `CNC(=O)c1ccc2c(c1)[nH]c(=O)n2-c1nc2ccccc2[nH]1`, the IC50 on Aurora kinase A [1] was over 50000 nM.
On the same count and under the same terms, then `O=c1[nH]c2ccccc2n1-c1nc2ccccc2[nH]1`, with 6500 to 7000 nM.
As for `CCc1ccc(/N=C2\S/C(=C\c3ccncc3)C(=O)N2CC)cc1`, half-maximal inhibition against Aurora kinase A [1] (IC50) was put at 380 nM.
For the compound `CCc1ccc(/N=C2\SC(Cc3ccnc(N)c3)C(=O)N2C)cc1` (racemic), half-maximal inhibition at Aurora kinase A [1] (IC50) required 1290 nM.
On the same count and under the same terms, then `CCc1cccc(/N=C2\S/C(=C\c3ccncc3)C(=O)N2C)c1`, with 4900 nM; and `Cc1cccc2[nH]c(-n3c(=O)[nH]c4ccccc43)nc12`, with 14000 nM.
At Aurora kinase A [1], `CNC(=O)c1ccc2[nH]c(=O)n(-c3nc4ccccc4[nH]3)c2c1` gave an IC50 of 11000 nM.
In the case of `CCc1ccc(/N=C2\S/C(=C\c3ccncc3)C(=O)N2CCOC)cc1`, on Aurora kinase A [1], it took 480 nM to reach half-maximal inhibition (IC50).
As to `CCc1ccccc1/N=C1\S/C(=C\c2ccncc2)C(=O)N1C`, 52000 nM corresponded to half-maximal inhibition against Aurora kinase A [1] (IC50).
Compound `CN1C(=O)/C(=C/c2ccncc2)S/C1=N\c1ccccc1` gave an IC50 at Aurora kinase A [1] of 9000 nM.
